Assay: Toxicity liver stage against HepG2, at 10uM
Assay type: cell-based
Set-up: test concentration 10 uM, cell line HepG2-A16-CD81EGFP
Settings: human, HepG2-A16-CD81EGFP cells; read-out: INHIBITION
Method in brief: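 Uninfected HepG2-A16-CD81EGFP cells, 3 × 10^3 per well, 1536-well, plated on prespotted compound at 10 μM final, parasite-free screening media added to match infected plates; puromycin 10 μM positive, DMSO 0.5% negative; run in parallel with 48 h PbLuc assay at 37 °C, 5% CO2; viability by CellTiter-Glo luminescence, normalized to controls.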

| Structure (SMILES) | cytotoxicity at 10 µM [%] |
| --- | --- |
| CNC(=O)[C@H]1CC[C@@H]2[C@@H](CCN2C(=O)N(C)C)O1 | 6.86 |
| Cn1cc(-c2nc(C3CCN(S(C)(=O)=O)CC3)cc3c2ncn3C)cn1 | 1.39 |
| CCOC1CC2(CCN(C(=O)COC)CC2)c2cc(C)ccc21 (stereo not drawn) | -142 |
| CC(=O)N1Cc2nccn2CC(CNC(=O)c2ccnnc2)C1 (stereo not drawn) | -138 |
| O=C(NCc1ccc(Cl)cc1)C1CCCN(c2ccc3nncn3n2)C1 (stereo not drawn) | 6.44 |
| Cc1ccc(C(=O)N2CCCC3(CCCC(=O)N3C)C2)cc1F (stereo not drawn) | 4.12 |
| COC[C@]12COC[C@H]1CN(Cc1cccnc1OC)C2 | -9.83 |
| CCN1CCN(C(=O)Cn2ncc3c2c(C)nn3C(C)C)CC1 | 6.5 |
| CCn1nc(C)c2nnn(CC(=O)Nc3cccc(F)c3)c(=O)c21 | 8.44 |
| O=S(=O)(N1CCOCC1)N1CCCC(c2ccccn2)C1 (stereo not drawn) | 2.23 |
| COCC(=O)N1CCCC(C(=O)c2cnn(-c3ccc(F)cc3)c2N)C1 (stereo not drawn) | 9.71 |
| O[C@H]1CN(Cc2cc3ccccc3o2)CC[C@@]12CCCO2 | -21.9 |
| Cc1cc(C)nc(C2CCN(C(=O)c3cncnc3C)C2)n1 (stereo not drawn) | 5.16 |
| Cc1ccc2c(c1)C(=O)NCC1(CCN(C(=O)c3scnc3C)CC1)O2 | -17.3 |
| CC(C)N1CCC(Cc2cncc(-c3ccccc3C(=O)O)n2)C1 (stereo not drawn) | -10 |
| CC(=O)N1CCCCC1c1nc(C)cc(-c2ccccc2C(=O)O)n1 (stereo not drawn) | -12.8 |
| Cc1nc(C2CCN(C(=O)c3ccnn3C)CC2)c2sccn12 | -10.7 |
| Cc1cccnc1CN1CCC2(CC(Nc3ccncn3)C2)C1 (stereo not drawn) | -6.36 |
| CN(c1ccncn1)C1CC2(CCN(C(=O)c3cccn3C)C2)C1 (stereo not drawn) | -8.05 |
| CC(C)N1CCC(c2cc(C(F)(F)F)n3ccnc3n2)CC1 | -16.2 |
| C[C@]1(O)CN(Cc2ccc(C(=O)O)cc2)CC[C@@H]1Oc1cccc(F)c1 | -6.66 |
| CC(C)NC(=O)CN(C)C(=O)c1c(Cl)c2ccccc2n1C | 5.26 |

| Structure (SMILES) | cytotoxicity at 10 µM [%] |
| --- | --- |
| O=C(CN1CCCC(c2noc(C3CC3)n2)C1)N1CCCC1 (stereo not drawn) | 1.87 |
| CC(NCc1cnn(C)c1)c1noc(-c2ccc(Cl)cc2)n1 (stereo not drawn) | 3.97 |
| CC(C)(NCc1cccc(C#N)c1)c1ccc2c(c1)OCO2 | 3.34 |
| CN(C)Cc1nc(C(C)(C)NC(=O)c2ccc3ccccc3c2)no1 | -2.22 |
| C=C(C)CN(c1cn[nH]c1)S(=O)(=O)c1cccc(C#N)c1 | 3.84 |
| CSCc1ccc(CNCCN2CCOCC2)o1 | -0.583 |
| Cc1cc(NCCC(=O)NC2CCS(=O)(=O)C2)nc(-c2ccncc2)n1 (stereo not drawn) | -6.74 |
| COCCN1CCC(NC(=O)NCC2(c3ccccc3)CC2)C1 (stereo not drawn) | 0.814 |
| O=C(Nc1ccc(Cl)cn1)C1CCCN(Cc2ccccn2)C1 (stereo not drawn) | -10.5 |
| CS(=O)(=O)CCCC(=O)Nc1cc(Cl)c(Cl)cn1 | 2.69 |
| Cc1nn(C)c(N2CCCN(C)CC2)c1CNC(=O)CC(C)(C)C | 8 |
| Cc1csc(CNC(=O)NCC(O)c2ccc(F)cc2)n1 (stereo not drawn) | 12.1 |
| N#Cc1cccc(S(=O)(=O)N2CCCCC2C(N)=O)c1 (stereo not drawn) | 0.645 |
| Cc1n[nH]c(C2CN(C(=O)c3ccoc3C)CCO2)n1 (stereo not drawn) | -22.4 |
| Cn1cnn(Cc2c(F)cccc2Br)c1=O | 4.48 |
| Cc1cccc(C)c1CNC1(CCO)CCOCC1 | 1.93 |
| O=C(CCN1CCOC1=O)N(Cc1ccncc1)CC1CCCO1 (stereo not drawn) | 0.606 |
| CN(Cc1ccccc1)C(=O)CN1CCCC1c1cnn(C)c1 (stereo not drawn) | 6.91 |
| Fc1ccc(-c2ccc(CNC3CCc4ncnn4C3)o2)cc1 (stereo not drawn) | -7.62 |
| CCCS(=O)(=O)CC(=O)N1CCN(CC2CC2)c2ccccc21 | -7.44 |
| CC(Cn1cccn1)NC(=O)c1ccsc1 (stereo not drawn) | -5.2 |
| O=C(CCc1ccsc1)N1CCC(C(=O)O)(c2ccccc2)CC1 | 12.4 |

| Structure (SMILES) | cytotoxicity at 10 µM [%] |
| --- | --- |
| Cc1cnc(CNC(=O)N(Cc2ccccc2)CC(C)(C)O)s1 | -3.22 |
| Cc1cccc(C(C)(C)CNC(=O)CN(C)S(=O)(=O)c2cccnc2)c1 | 7.41 |
| CN(C)c1cccc(CNC(=O)Nc2cc(C#N)ccc2Cl)n1 | 21.6 |
| CC(NC(=O)NCCN1CCCCCC1=O)c1ccc(Cl)s1 (stereo not drawn) | -0.331 |
| O=C(c1cnc2[nH]c(=O)[nH]c(=O)c2c1)N1CCCC1C1CCCC1 (stereo not drawn) | 6.22 |
| CC(NC1(CNC(=O)C(C)(C)C#N)CCOCC1)c1ccccc1 (stereo not drawn) | 7.35 |
| COC(=O)CCN1CCCC1c1cccc2c1OCCO2 (stereo not drawn) | 17.7 |
| Cc1cc(C)n(CCCNC(=O)[C@@H](C)NC(=O)OC(C)(C)C)n1 | -8 |
| Cc1nc(C)c(C(=O)N2CCCC2c2nnc3n2CCCCC3)s1 (stereo not drawn) | -2.62 |
| Cn1ccnc1CC1CCCN(C(=O)Nc2cccn(C)c2=O)C1 (stereo not drawn) | -4.79 |
| Cc1cccc(S(=O)(=O)N2C[C@@H]3C[C@@H](c4nnc(C)[nH]4)O[C@@H]3C2)c1 | 9.59 |
| CC(=O)NCC(=O)N1C[C@@H](C)[C@@]2(CCN(c3ccsc3)C2=O)C1 | -74.7 |
| OCCNc1nccc(-c2c[nH]nc2-c2cccnc2)n1 | -8.22 |
| COC[C@@]12CC[C@@H](N3CCOCC3)C[C@H]1CCN(c1nc(CO)cs1)C2 | -3.61 |
| COCc1cc(NCc2ccccc2-n2cncn2)ncn1 | -0.132 |
| O=C(c1cccc(Cl)c1)C1CCCN(c2nnc(C3CCC3)o2)C1 (stereo not drawn) | 0.409 |
| O=C(c1cnn2ccccc12)N1CCCC(OCc2ccccn2)C1 (stereo not drawn) | -3.74 |
| CCOC(=O)CCNC(=O)N1CCCC(CNC(=O)c2ccco2)C1 (stereo not drawn) | 14.9 |
| CN1CCC(n2nc(Cc3cccc(Cl)c3)nc2Cn2cnnn2)CC1 | -12.4 |
| CCC[C@@H]1CN(C(=O)c2c(F)ccc(C)c2Cl)C[C@H]1C(=O)O | -4.39 |
| O=C(c1cnc(O)cc1O)N1CCCC(CCc2ccccc2F)C1 (stereo not drawn) | -2.24 |
| CNCCN1C(=O)CC[C@H]2CN(c3cnc4ccccc4n3)CC[C@H]21 | -1.62 |

| Structure (SMILES) | cytotoxicity at 10 µM [%] |
| --- | --- |
| CC(C)=CCN1CCN(Cc2nc3ccccc3[nH]2)[C@H]2CS(=O)(=O)C[C@H]21 | -132 |
| COC(=O)N1CCCCC1C(=O)N1CCCN(c2ccnc(C)c2)CC1 (stereo not drawn) | -3.76 |
| CSc1nccc(NCc2cc3n(n2)CCCN(C(=O)C2CCC2)C3)n1 | -118 |
| Cc1ccc(C(=O)O)cc1-c1cccc2c1CCNC2 | 7.56 |
| O=C(c1cc2ccccc2[nH]c1=O)N1CCC2(CCCNC2)C1 (stereo not drawn) | -4.66 |
| COc1cccc(-c2ncc(CN3CC[C@H](CO)[C@@H](O)C3)s2)c1 | 4.23 |
| COCc1noc(CN2CCC3(CC2)[C@H](O)C[C@@H]3OC)n1 | 0.0851 |
| O=C(O)c1cccc(CC2CCN(c3ncccn3)CC2)c1 | -134 |
| Cc1nnc(CN(C)Cc2ccc(C(=O)Nc3sccc3C#N)cc2)o1 | -6.88 |
| CN(CC(=O)Nc1ccon1)S(=O)(=O)c1cc(Cl)ccc1Cl | 0.424 |
| COc1ccc2c(C(=O)N(C)C)cc(-c3cnc(N)nc3)nc2c1 | -3.3 |
| COCc1c(C(=O)N2CCCC(C(=O)c3ccccc3)C2)noc1C (stereo not drawn) | -2.54 |
| CC(C)NS(=O)(=O)c1cc(C(=O)O)cc(-c2ccc(CN(C)C)cc2)c1 | 13.3 |
| CCSc1ncc(Cl)c(C(=O)NC(CCSC)C(=O)O)n1 (stereo not drawn) | -8.91 |
| CCC(NC(=O)c1nn(C)cc1C(=O)O)c1ccccc1 (stereo not drawn) | -7.41 |
| CC(=O)N(C)C(c1cccc(F)c1)c1ccccn1 (stereo not drawn) | -1.63 |
| Cn1ccc(C(=O)Nc2cc(F)ccc2OCC2CCCO2)cc1=O (stereo not drawn) | -1.59 |
| Cc1nnc(NCc2ccccc2S(=O)(=O)N(C)C)c(C#N)c1C | -8.51 |
| c1cncc(-c2noc(CN3CCn4c(nnc4C4CC4)C3)n2)c1 | -8.69 |
| O=C(NCc1cc[nH]n1)NCC(c1ccccc1)N1CCOCC1 (stereo not drawn) | -3.39 |
| Cc1cnn(CC2CN(c3nnc(C)c(C)c3C#N)CCO2)c1 (stereo not drawn) | -5.25 |
| COC(=O)c1cccn1C1CCN(Cc2nc3ccccc3o2)CC1 | 1.81 |

| Structure (SMILES) | cytotoxicity at 10 µM [%] |
| --- | --- |
| CC(=O)Nc1nc(CN2CCOC(Cn3nc(C)cc3C)C2)cs1 (stereo not drawn) | 4.23 |
| CC1CN(C(=O)CN(Cc2ccccc2)C2CC2)CCO1 (stereo not drawn) | -16.1 |
| Cc1cccc(OCCCNC(=O)NC(C)c2nncn2C)c1 (stereo not drawn) | -7.5 |
| CN(Cc1cccc(F)c1)C(=O)CS(=O)(=O)Cc1ccc(Cl)c(Cl)c1 | -4.67 |
| Cc1cc(CN(C)C(=O)c2ccc(C(F)(F)F)nc2)no1 | 2.05 |
| Cc1cc(C)c(CNC(=O)N2CCCC2c2cccn2C)c(=O)[nH]1 (stereo not drawn) | -2.82 |
| Cc1nc2ccccc2nc1CN1CCCC1c1c(C)nn(C)c1C (stereo not drawn) | -1.78 |
| Cc1cccnc1[C@]1(O)CC[C@H]2CN(Cc3cccc(Cl)c3Cl)C[C@H]21 | -5.86 |
| c1csc(CN2CCCn3nnc(COCC4CC4)c3C2)n1 | -101 |
| O=C(N1CCOCC1)N1CCc2ncc(CN3CCCCC3)n2CC1 | -87.7 |
| Cc1cc(F)ccc1C(=O)N1C[C@@H]2COC[C@]2(CN(C)C)C1 | -142 |
| NCCCNS(=O)(=O)Cc1ccc(Br)cc1 | -0.447 |
| O=C(N1CCCC1)N1CCC2(CCN(Cc3ccccn3)C2=O)C1 (stereo not drawn) | 3.2 |
| Cn1cc(CN2CCC[C@]3(C[C@@H](Oc4ccccn4)CO3)C2)cn1 | 7.5 |
| Cc1occc1C(=O)N1C[C@@H]2OCCN(C(C)C)[C@@H]2C1 | -73.4 |
| O=C(c1cscn1)N1CCC2(CN(Cc3nccs3)C2)C1 | -72.6 |
| O=C1[C@H]2CN(Cc3ccncc3)C[C@H]2CN1c1ccsc1 | -81.1 |
| c1cnc(N2CCC3(CCN(CC4CCOC4)CC3)CC2)nc1 (stereo not drawn) | -1.22 |
| COc1cccc(CC(=O)N2CC[C@@H](OC)[C@@H]2Cc2cccnc2)c1 | 3.71 |
| CSc1nc(N)c2c(n1)N=C1COC(=O)C1C2c1cccc(Cl)c1 (stereo not drawn) | 37.5 |
